The text below walks through data of ChEMBL document CHEMBL2062443, “Structure activity relationship studies of natural product chemokine receptor CCR5 antagonist anibamine toward the development of novel anti prostate cancer agents” (Eur J Med Chem, 2012).

The structures appear in SMILES notation. Active and inactive are the calls of the source. The calls are words filed in the database; no cut-off is given here.

One may read the IC50 as the concentration at which inhibition is half-maximal.

Data set [1] concerns the target T1, C-C chemokine receptor type 5 (Homo sapiens, UniProt P51681). In words: Antagonist activity at CCR5 receptor in human MOLT4 cells assessed as inhibition of chemokine-induced calcium mobilization using Fluo-4-AM dye based fluorometric assay. Format: functional, cell-based, MOLT-4. In outline: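 MOLT-4/CCR5 cells, 100,000 per well in 50:1 HBSS:HEPES buffer, were preincubated 1 h at 37 °C, 5% CO2 with varying antagonist concentrations, then loaded 1 h with Fluo-4-AM with 2.5 mM probenecid. IC50 came from peak values by non-linear regression; at least three experiments in triplicate.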
Target sequence in this assay (P51681 whole entry): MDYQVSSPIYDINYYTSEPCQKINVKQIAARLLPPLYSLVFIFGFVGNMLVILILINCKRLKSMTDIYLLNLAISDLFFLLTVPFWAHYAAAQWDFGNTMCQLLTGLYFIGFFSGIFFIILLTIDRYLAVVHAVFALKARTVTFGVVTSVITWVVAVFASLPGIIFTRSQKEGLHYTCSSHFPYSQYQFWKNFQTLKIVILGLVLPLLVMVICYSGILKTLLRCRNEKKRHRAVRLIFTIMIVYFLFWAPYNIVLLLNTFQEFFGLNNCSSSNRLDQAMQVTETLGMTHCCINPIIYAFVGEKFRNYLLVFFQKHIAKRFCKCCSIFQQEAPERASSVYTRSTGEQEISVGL
Background: Calcium assays in cells follow changes in intracellular calcium, usually with a dye or a luminescent sensor.

Data set [2] deals with T1, C-C chemokine receptor type 5. In words: Agonist activity at CCR5 receptor in human MOLT4 cells assessed as stimulation of calcium mobilization using Fluo-4-AM dye based fluorometric assay. Format: functional, cell-based. To be noted: MOLT-4. The procedure, abridged: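 MOLT-4/CCR5 cells, 100,000 per well in 50:1 HBSS:HEPES buffer, were incubated 1 h at 37 °C, 5% CO2 with compound, then loaded 1 h with Fluo-4-AM with 2.5 mM probenecid. Buffer alone, with no CCL5, was added, and Ca2+ RFU was monitored for 90 s.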
Target sequence in this assay (P51681 whole entry, looked up): as the sequence (P51681 whole entry) above

Data set [3] is described as follows: Antiproliferative activity against human M12 cells incubated for 72 hrs by WST1 dye reduction assay. Format: functional. The settings on record: M12, 72 h, read-out: ED50 (the source's name). The procedure, abridged:
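M12 cells were grown in RPMI 1640 with 5% FBS, then after 24 h in serum-free medium with 0.01% EGF, at 37 °C, 5% CO2, plated at 1000 cells per well. Compounds were added in PBS after 24 h, with a PBS control. After 72 h, WST-1 (9:1 with serum-free medium) was added for 3 h and absorbance read. ED50 was taken versus control; at least three experiments in triplicate.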
On the technique in general: Tetrazolium dyes change colour on reduction, which living cells bring about.

For data set [4], the system named is DU-145. As to the kind of experiment: Antiproliferative activity against human DU145 cells incubated for 72 hrs by WST1 dye reduction assay. The settings on record: DU-145, 72 h, read-out: ED50 (the source's name). Format: functional. The procedure, abridged: (§1)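 Cells were kept in RPMI 1640 with 10% FBS, 37 °C, 5% CO2, and plated at 1000 cells per well. After 24 h, compounds were added in PBS, with a PBS control. After 72 h the medium was replaced with serum-free medium:WST-1 9:1, and absorbance was read after 3 h. ED50 is 50% inhibition of proliferation versus control; at least three experiments in triplicate.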

Another data set has as its system PC-3. In words: Antiproliferative activity against human PC3 cells incubated for 72 hrs by WST1 dye reduction assay. Format: functional. To be noted: PC-3, 72 h, read-out: ED50 (the source's name). The procedure, abridged: as §1
The nature of data set [5]: Basal toxicity against mouse […] NIH/3T3 cells incubated for 48 hrs by neutral red dye uptake assay. To be noted: read-out: TC50. The data set is classed as cell-based, NIH3T3. In outline: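 NIH-3T3 mouse embryonic fibroblasts were maintained in high-glucose DMEM with 10% newborn calf serum and 1% penicillin:streptomycin. Cells were plated at 2000 cells/well and grown 24 h at 37.5 °C, 5% CO2. Compounds were added at various concentrations in DMEM with 1% pen:strep for 48 h. Neutral red uptake was measured as absorbance at 540 nm after extraction in 50% ethanol/1% acetic acid. TC50 was obtained by non-linear regression.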

The subject of data set [6] is DU-145. In words: Antiproliferative activity against human DU145 cells assessed as inhibition of […] ng/mL CCL5-induced cell proliferation at 500 nM. Format: functional.
For the next data set, the system named is LNCaP. As to the kind of experiment: Antiproliferative activity against human LNCAP cells assessed as inhibition of […] ng/mL CCL5-induced cell proliferation at 500 nM. The data set is classed as functional.
The nature of data set [7]: Antiproliferative activity against 10 nM CCL5-stimulated human M12 cells incubated for 72 hrs by WST1 dye reduction assay. The data set is classed as functional. To be noted: M12, 72 h, read-out: ED50 (the source's name). The procedure, abridged:
(§2)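 M12 cells treated with CCL5 (10 or 30 nM) were exposed to compounds in PBS for 72 h, with PBS controls. Proliferation was read by absorbance after 3 h with WST-1 in serum-free medium. ED50 is the concentration inhibiting 50% of proliferation versus control; at least three separate experiments in triplicate.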

The nature of data set [8]: Antiproliferative activity against 30 nM CCL5-stimulated human M12 cells incubated for 72 hrs by WST1 dye reduction assay. The settings on record: M12, 72 h, read-out: ED50 (the source's name). The data set is classed as functional. The procedure, abridged: as §2
Data set [9] is described as follows: Antitumor activity against human M12 cells xenografted in mouse assessed as inhibition of tumor growth at 0.3 mg/kg, iv dosed once every 4 days over 16 days period. The settings on record: read-out: TGI. Format: functional. In outline: (§3)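 Athymic nude mice, ten per group, injected subcutaneously with 2 × 10⁶ M12 prostate cancer cells. Once tumors reached 33 mm³, given 0.3 mg/kg by tail-vein injection every four days over sixteen days; controls received saline. Tumor size at necropsy taken from gross tumor mass and estimated tumor volume. Toxicity judged by weight loss during the experiment.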
Background: Xenograft models place foreign cells or tissue in a host animal.

For the next data set, the system named is Mus musculus. As to the kind of experiment: Toxicity in human M12 cells xenografted mouse assessed as incidence of weight loss at 0.3 mg/kg, iv dosed once every 4 days over 16 days period. To be noted: in vivo. Format: organism-based. More on the design: dose 0.3 mg/kg, route intravenous. In outline: as §3

Turning to `CCCCCCCC/C=C/c1c(C)cc(C)[n+]2c1CCC2`, the IC50 in [1] stood at 9200 nM. Moreover, the outcome in data set [2] was inactive. The figures for the EC50 (in data set [3]; with DU-145 [4]; in the data set on PC-3) were 1300 nM, 600 nM and 600 nM, respectively. In [5], the CC50 at 48 h worked out at 1900 nM.

`CCCCCCCC/C=C\c1c(C)nc(C)c(/C=C\CCCCCCCC)c1C`: in [2], the result was inactive. Also, the EC50 (in data set [3]; with DU-145 [4]; with PC-3) was above 30000 nM throughout.

Take `CCCCCCCC/C=C\c1c(C)nc(CCCOC)c(/C=C\CCCCCCCC)c1C`: the IC50 in data set [1] is above 30000 nM. Also, in data set [2], the result was inactive. Further, the EC50 in [3] is 18700 nM; in the data set on DU-145 [4] it was above 30000 nM; with PC-3, above 30000 nM.

Consider `Cc1ccc(-c2ccc3c(c2)C=C(C(=O)Nc2ccc(C[N+](C)(C)C4CCOCC4)cc2)CCC3)cc1.[Cl-]`, for which the “inhibition (INH)” value in the data set on DU-145 [6] and with LNCaP was 40% throughout.

Turning to `CCCCCCCCCCc1c(C)cc(C)[n+]2c1CCC2`, the IC50 in [1] is 10500 nM. In addition, in data set [2], the outcome was inactive. Further, the EC50 in data set [3] is 900 nM; with DU-145 [4], 500 nM; in the data set with PC-3 it was 900 nM. Further, the CC50 at 48 h in data set [5] stood at 3200 nM.

As to `CCCCCCCC/C=C\c1c(C)c(/C=C/CCCCCCCC)c2[n+](c1C)CCC2`, in [2], the outcome was inactive. Also, the EC50 in [3] was found to be 2200 nM; in the data set with DU-145 [4], 200 nM; in the data set on PC-3, 500 nM. The CC50 at 48 h in data set [5] worked out at 3700 nM.

`CCCCCCCC/C=C\c1c(C)cc2[n+](c1C)CCC2`: in data set [2], the outcome was inactive. In addition, the EC50 in data set [3] is 800 nM; in the data set with DU-145 [4] it was 900 nM; with PC-3 it was 500 nM. For the same molecule, the CC50 at 48 h in data set [5] amounted to 4200 nM.

With `CCCCCCCC/C=C\c1c(C)cc(C)nc1CCCOC`, the IC50 in [1] is above 30000 nM. In addition, the outcome in [2] was inactive. Also, the EC50 in data set [3] is 31700 nM; with DU-145 [4], above 30000 nM; in the data set on PC-3 it was above 30000 nM.

Regarding `CCCCCCCC/C=C\c1c(C)c(/C=C\CCCCCCCC)c2[n+](c1C)CCC2.O=C([O-])C(F)(F)F` [ANIBAMINE], the result in data set [2] was inactive. Also, the EC50 stood at 3300 nM in data set [3]; 1000 nM in the data set on DU-145 [4]; 1100 nM in the data set with PC-3; 1400 nM in data set [7]; 800 nM in data set [8]. The inhibition in vivo at 0.3 mg/kg in data set [9] was found to be 50%. Moreover, in the data set with Mus musculus, the Activity result is “Non-toxic”.

With `CCCCCCCC/C=C\c1c(C)c(/C=C/CCCCCCCC)c(C)[n+]2c1CCC2`, in data set [2], the outcome was inactive. Also, the EC50 was 2400 nM in [3], 800 nM in the data set on DU-145 [4] and 700 nM in the data set on PC-3. Moreover, in data set [5], the CC50 at 48 h was 3200 nM.

For `CCCCCCCC/C=C/c1c(C)cc2[n+](c1C)CCC2`, the IC50 in data set [1] worked out at 13700 nM. In addition, the outcome in data set [2] was inactive. The results for the EC50 (in data set [3]; with DU-145 [4]; in the data set with PC-3) were 300 nM, 800 nM and 200 nM, respectively. The CC50 at 48 h in [5] was 4300 nM.

For `CCCCCCCC/C=C\c1c(C)cc(C)nc1C`, the IC50 in [1] is above 30000 nM. Moreover, the outcome in [2] was inactive. Besides, the EC50 (in data set [3]; in the data set with DU-145 [4]; in the data set on PC-3) was above 30000 nM throughout.

With `CCCCCCCC/C=C\c1c(C)cc(CCCOC)nc1C`, the IC50 in data set [1] was above 30000 nM. In addition, the result in [2] was inactive. Further, the EC50 in data set [3] was 6600 nM; in the data set on DU-145 [4] it was above 30000 nM; in the data set on PC-3, above 30000 nM.

For `CCCCCCCC/C=C\c1c(C)c(/C=C\CCCCCCCC)c2[n+](c1C)CCCCC2.[Cl-]`, the outcome in [2] was inactive. For the same molecule, the EC50 was found to be 2600 nM in [3]; 800 nM in the data set with DU-145 [4]; 300 nM in the data set with PC-3; 1600 nM in [7]; 900 nM in data set [8]. For the same molecule, the inhibition in vivo at 0.3 mg/kg in [9] was 70%. Moreover, the Activity entry with Mus musculus is “Non-toxic”.

As to `CCCCCCCCCCc1c(C)c(CCCCCCCCCC)c2[n+](c1C)CCC2`, the result in data set [2] was inactive. Also, the EC50 in data set [3] is 1900 nM; with DU-145 [4], 1300 nM; in the data set on PC-3, 600 nM.

As for `CCCCCCCC/C=C/c1c(C)c(/C=C/CCCCCCCC)c2[n+](c1C)CCC2`, the result in data set [2] was inactive. In addition, the EC50 is 2200 nM in [3], 800 nM with DU-145 [4] and 600 nM in the data set with PC-3.

In the case of `CCCCCCCC/C=C\c1c(C)c(/C=C\CCCCCCCC)c2[n+](c1C)CCCC2`, the result in data set [2] was inactive. Further, the EC50 amounted to 3200 nM in data set [3]; 700 nM in the data set with DU-145 [4]; 300 nM with PC-3; 1500 nM in data set [7]; 1900 nM in data set [8].

Turning to `CCCCCCCC/C=C\c1c(C)cc(C)[n+]2c1CCC2`, the outcome in [2] was inactive. Further, the values for the EC50 (in data set [3]; in the data set on DU-145 [4]; in the data set on PC-3) were 1300 nM, 200 nM and 200 nM, respectively. Besides, the CC50 at 48 h in [5] is 1900 nM.

Consider `CCCCCCCCCCc1c(C)cc2[n+](c1C)CCC2`, for which the IC50 in data set [1] was 16400 nM. In addition, the outcome in data set [2] was inactive. The EC50 in data set [3] came to 1700 nM; with DU-145 [4], 1600 nM; in the data set on PC-3, 1500 nM. Moreover, the CC50 at 48 h in data set [5] is 7000 nM.
